Test results taken from ChEMBL document CHEMBL5247671, “Design and Synthesis of Pyrazole-Based Macrocyclic Kinase Inhibitors Targeting BMPR2” (ACS Med Chem Lett, 2023).

Assays:
[1] = biological target: Cyclin-dependent kinase 2 (Homo sapiens) (UniProt P24941); experiment: Inhibition of recombinant CDK2 (unknown origin) at 10 uM by DSF assay relative to staurosporine
Outline: (§1)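 Differential scanning fluorimetry on an in-house panel of 90 recombinant kinases. Stabilization is read as the shift in melting temperature (ΔTm) relative to ligand-free protein. Staurosporine served as the positive control, and binding was also compared against its ΔTm.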

[2] = biological target: Cyclin-dependent kinase 2 (Homo sapiens) (UniProt P24941); experiment: Binding affinity to recombinant CDK2 (unknown origin) assessed as change in melting temperature at 10 uM by DSF assay; outline: as §1
[3] = biological target: Serine/threonine-protein kinase 24 (Homo sapiens) (UniProt Q9Y6E0); experiment: Binding affinity to recombinant MST3 (unknown origin) assessed as change in melting temperature at 10 uM by DSF assay; outline: as §1
Chain of Serine/threonine-protein kinase 24 (Homo sapiens) (Q9Y6E0 whole entry, looked up): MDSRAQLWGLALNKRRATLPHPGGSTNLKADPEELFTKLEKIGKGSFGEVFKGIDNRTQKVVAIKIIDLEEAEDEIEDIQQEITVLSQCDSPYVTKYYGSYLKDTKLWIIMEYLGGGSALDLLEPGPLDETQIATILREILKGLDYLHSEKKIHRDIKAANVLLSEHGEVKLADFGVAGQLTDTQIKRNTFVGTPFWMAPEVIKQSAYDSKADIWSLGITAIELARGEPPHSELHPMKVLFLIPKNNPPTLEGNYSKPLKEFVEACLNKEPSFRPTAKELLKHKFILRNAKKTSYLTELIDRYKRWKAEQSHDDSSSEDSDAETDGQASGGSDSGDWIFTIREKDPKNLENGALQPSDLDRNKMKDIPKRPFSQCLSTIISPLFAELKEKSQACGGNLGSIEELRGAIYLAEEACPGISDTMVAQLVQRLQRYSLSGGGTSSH

[4] = biological target: T1, Bone morphogenetic protein receptor type-2 (Homo sapiens, UniProt Q13873); experiment: Inhibition of BMPR2 (unknown origin) assessed as dissociation constant by ITC assay
T1 sequence (Q13873 whole entry): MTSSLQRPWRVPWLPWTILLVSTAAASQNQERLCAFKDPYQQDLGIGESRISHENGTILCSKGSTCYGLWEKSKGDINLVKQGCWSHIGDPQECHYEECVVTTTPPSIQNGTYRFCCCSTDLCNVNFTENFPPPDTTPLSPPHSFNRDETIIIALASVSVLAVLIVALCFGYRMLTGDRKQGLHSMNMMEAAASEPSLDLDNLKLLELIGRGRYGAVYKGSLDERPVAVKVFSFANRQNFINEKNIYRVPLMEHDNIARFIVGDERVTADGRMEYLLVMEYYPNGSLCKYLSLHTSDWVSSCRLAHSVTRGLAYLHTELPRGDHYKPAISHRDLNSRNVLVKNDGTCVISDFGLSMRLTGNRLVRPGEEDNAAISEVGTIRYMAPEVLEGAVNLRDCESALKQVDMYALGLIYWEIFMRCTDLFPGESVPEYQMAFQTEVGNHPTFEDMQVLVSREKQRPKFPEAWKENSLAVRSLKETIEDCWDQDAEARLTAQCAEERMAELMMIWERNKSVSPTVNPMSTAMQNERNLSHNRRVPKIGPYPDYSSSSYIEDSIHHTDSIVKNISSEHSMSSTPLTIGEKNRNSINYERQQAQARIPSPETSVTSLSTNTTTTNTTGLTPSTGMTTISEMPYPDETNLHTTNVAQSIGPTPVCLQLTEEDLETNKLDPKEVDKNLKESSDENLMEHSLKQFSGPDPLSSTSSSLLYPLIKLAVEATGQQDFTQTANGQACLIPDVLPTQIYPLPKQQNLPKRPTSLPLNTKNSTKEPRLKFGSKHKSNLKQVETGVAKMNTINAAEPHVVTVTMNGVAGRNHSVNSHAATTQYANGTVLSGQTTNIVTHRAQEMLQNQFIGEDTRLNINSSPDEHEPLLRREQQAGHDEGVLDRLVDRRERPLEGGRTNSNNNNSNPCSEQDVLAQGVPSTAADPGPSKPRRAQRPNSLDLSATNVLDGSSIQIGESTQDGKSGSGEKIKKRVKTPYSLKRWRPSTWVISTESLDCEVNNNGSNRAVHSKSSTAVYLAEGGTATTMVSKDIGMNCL
Outline: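 Binding measured by isothermal titration calorimetry against the recombinant BMPR2 kinase domain. Thermodynamic binding parameters, including the dissociation constant, were derived from the titration data.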

[5] = biological target: T2, Glycogen synthase kinase-3 beta (Homo sapiens, UniProt P49841); experiment: Inhibition of N-terminal NanoLuc-fused full length intact GSK3B (unknown origin) transfected in HEK293T cells incubated for 2 hrs in presence of tracer K8 by NanoBRET assay; type: cell-based
Outline: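 Cellular target engagement by NanoBRET in intact cells expressing NanoLuc-fused GSK3A or GSK3B, with EC50 values derived from tracer displacement.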
Target sequence in this assay (P49841 whole entry, the tested form may be a part): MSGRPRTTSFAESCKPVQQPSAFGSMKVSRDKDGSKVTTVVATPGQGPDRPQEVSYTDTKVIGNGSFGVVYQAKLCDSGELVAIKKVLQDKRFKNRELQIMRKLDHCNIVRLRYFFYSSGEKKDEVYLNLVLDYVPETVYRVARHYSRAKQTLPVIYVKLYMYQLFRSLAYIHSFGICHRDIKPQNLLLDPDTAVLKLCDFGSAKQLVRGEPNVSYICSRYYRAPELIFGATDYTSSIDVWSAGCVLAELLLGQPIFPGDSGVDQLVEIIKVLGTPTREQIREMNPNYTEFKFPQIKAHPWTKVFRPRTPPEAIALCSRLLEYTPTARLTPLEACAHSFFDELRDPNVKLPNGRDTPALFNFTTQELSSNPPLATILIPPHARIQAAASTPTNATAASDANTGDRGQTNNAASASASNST

[6] = biological target: T2, Glycogen synthase kinase-3 beta; experiment: Inhibition of recombinant GSK3B (unknown origin) at 10 uM by DSF assay relative to staurosporine; outline: as §1
Target sequence in this assay (P49841 whole entry, looked up, the tested form may be a part): as the sequence (P49841 whole entry, the tested form may be a part) above

[7] = biological target: T2, Glycogen synthase kinase-3 beta; experiment: Inhibition of N-terminal NanoLuc-fused full length lysed GSK3B (unknown origin) transfected in HEK293T cells incubated for 2 hrs in presence of tracer K8 by NanoBRET assay; type: cell-based
Outline: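 GSK3B NanoBRET run in the lysed mode, with cells permeabilized by digitonin to bypass compound cell penetration. EC50 values were derived from tracer displacement.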
Target sequence in this assay (P49841 whole entry, the tested form may be a part): as above

[8] = biological target: Serine/threonine-protein kinase 24 (Homo sapiens) (UniProt Q9Y6E0); experiment: Inhibition of recombinant MST3 (unknown origin) at 10 uM by DSF assay relative to staurosporine; outline: as §1
[9] = biological target: T3, Serine/threonine-protein kinase 4 (Homo sapiens) (UniProt Q13043); experiment: Inhibition of recombinant STK4 (unknown origin) at 10 uM by DSF assay relative to staurosporine; outline: as §1
T3 sequence (whole entry): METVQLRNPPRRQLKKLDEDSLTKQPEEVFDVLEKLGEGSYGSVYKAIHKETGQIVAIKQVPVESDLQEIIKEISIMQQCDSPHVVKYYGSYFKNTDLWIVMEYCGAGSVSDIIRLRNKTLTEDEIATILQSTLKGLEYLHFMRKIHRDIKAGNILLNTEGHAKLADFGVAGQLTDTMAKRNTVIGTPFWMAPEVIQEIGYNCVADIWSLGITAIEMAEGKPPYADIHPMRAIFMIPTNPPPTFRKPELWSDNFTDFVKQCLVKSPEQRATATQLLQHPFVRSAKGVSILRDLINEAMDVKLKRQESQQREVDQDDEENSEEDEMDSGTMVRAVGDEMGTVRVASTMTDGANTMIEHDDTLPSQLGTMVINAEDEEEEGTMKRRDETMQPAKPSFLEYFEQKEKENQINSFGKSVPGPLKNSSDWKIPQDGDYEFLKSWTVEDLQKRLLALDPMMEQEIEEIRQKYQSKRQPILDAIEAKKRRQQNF

- inhibition [1]: 25%
- ΔTm [2]: 3.3 °C
- ΔTm [3]: 3.2 °C
- Kd [4]: 0.0835 µM
- IC50 [5]: 34 µM
- inhibition [6]: 71%
- IC50 [7]: 2.3 µM
- inhibition [8]: 44%
- inhibition [9]: 22%
Compound: O=C1NCCc2ccc(cc2)Nc2nccc(n2)Nc2cc1[nH]n2
